pIC50: −log10 of the molar value. Entries after “also recorded” stand apart in the source; their conditions may differ. Blank lines part the entries; values can stand above or below the molecule they belong to.
Legend:
Stat3 = Stat3 DNA-binding activity/EMSA of nuclear extracts from treated glioma cells; type: cell-based, human; details: for effect on Stat3 DNA-binding activity in treated tumor cells: 5 μM, glioma cells, EMSA
Stat5:Stat5 = test: Cell-free EMSA, EGF-stimulated NIH3T3/hEGFR nuclear extracts, MGFe probe; type: biochemical, mouse; details: 5 μM, 30 min pre-incubation
Procedure, shortened: (§1)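 Nuclear extracts from EGF-stimulated NIH3T3/hEGFR fibroblasts, containing active Stat1, Stat3 and Stat5, preincubated with 5 μM test compound for 30 min at room temperature. Then incubated 30 min with 32P-labelled probe before EMSA: hSIE (Stat1/Stat3 binding) or MGFe (bovine β-casein element; Stat1/Stat5 binding). STAT:DNA bands quantified as percent of control.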

Stat3:Stat3 = Stat3:Stat3 (Mus musculus, UniProt P42227); test: Cell-free EMSA, nuclear extracts pre-incubated with compound, hSIE probe; type: biochemical; details: 5 μM, 30 min pre-incubation, NIH3T3/v-Src nuclear extracts
Stat3:Stat3, sequence (P42227 2-770 limits assumed): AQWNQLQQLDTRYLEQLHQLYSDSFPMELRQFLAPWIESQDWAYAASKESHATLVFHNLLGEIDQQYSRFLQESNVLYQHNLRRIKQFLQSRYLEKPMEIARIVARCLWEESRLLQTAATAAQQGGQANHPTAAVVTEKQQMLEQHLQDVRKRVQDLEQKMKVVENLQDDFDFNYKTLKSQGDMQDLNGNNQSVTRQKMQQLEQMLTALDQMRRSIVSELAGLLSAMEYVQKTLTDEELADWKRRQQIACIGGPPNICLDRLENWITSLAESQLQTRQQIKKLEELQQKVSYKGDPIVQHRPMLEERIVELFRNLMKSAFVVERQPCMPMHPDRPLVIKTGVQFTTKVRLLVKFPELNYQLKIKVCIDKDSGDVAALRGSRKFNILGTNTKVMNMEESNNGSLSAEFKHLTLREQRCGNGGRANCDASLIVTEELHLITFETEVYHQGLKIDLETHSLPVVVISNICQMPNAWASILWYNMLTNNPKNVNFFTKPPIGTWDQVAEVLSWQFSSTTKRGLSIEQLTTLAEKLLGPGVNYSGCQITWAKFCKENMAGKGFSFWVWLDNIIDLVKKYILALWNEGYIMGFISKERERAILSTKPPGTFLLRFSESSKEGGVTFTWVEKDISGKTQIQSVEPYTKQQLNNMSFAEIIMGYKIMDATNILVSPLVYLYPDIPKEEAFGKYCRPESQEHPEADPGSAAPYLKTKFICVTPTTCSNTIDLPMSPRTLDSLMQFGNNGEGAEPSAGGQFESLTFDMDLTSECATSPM

pYStat3 = test: Immunoblotting of pStat3 in treated U251MG cells; type: cell-based, human; details: for effect on pStat3 in treated tumor cells: 5 μM, glioma cells, immunoblotting
Procedure, shortened: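 Whole-cell lysates from U251MG cells given test compound at 5 μM for 0–24 h, or at 0–5 μM for 2 h. Immunoblotted for pY705Stat3 and total Stat3, with GAPDH as loading reference.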

U251MG cells [1] = test: Immunofluorescence staining/confocal microscopy of mitosis; type: cell-based, human; details: 15 h treatment
Procedure, shortened: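 U251MG cells on coverslips synchronised by double thymidine block (2 mM) and released for 9 h. Then given DMSO, 100 nM paclitaxel or 8 μM test compound for 15 h. Fixed in 4% paraformaldehyde, permeabilised with 0.1% digitonin and blocked in 0.2% BSA. Stained with anti-β-tubulin (1:350) and anti-MAP1B (1:300) for 1 h at room temperature, then fluorescent secondaries and DAPI; confocal imaging.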

Stat1:Stat1 = target: T1, Stat1:Stat1 (Mus musculus, UniProt P42225); test: Cell-free EMSA, EGF-stimulated NIH3T3/hEGFR nuclear extracts; type: biochemical; details: 5 μM, 30 min pre-incubation
T1 sequence (P42225 2-749 limits assumed): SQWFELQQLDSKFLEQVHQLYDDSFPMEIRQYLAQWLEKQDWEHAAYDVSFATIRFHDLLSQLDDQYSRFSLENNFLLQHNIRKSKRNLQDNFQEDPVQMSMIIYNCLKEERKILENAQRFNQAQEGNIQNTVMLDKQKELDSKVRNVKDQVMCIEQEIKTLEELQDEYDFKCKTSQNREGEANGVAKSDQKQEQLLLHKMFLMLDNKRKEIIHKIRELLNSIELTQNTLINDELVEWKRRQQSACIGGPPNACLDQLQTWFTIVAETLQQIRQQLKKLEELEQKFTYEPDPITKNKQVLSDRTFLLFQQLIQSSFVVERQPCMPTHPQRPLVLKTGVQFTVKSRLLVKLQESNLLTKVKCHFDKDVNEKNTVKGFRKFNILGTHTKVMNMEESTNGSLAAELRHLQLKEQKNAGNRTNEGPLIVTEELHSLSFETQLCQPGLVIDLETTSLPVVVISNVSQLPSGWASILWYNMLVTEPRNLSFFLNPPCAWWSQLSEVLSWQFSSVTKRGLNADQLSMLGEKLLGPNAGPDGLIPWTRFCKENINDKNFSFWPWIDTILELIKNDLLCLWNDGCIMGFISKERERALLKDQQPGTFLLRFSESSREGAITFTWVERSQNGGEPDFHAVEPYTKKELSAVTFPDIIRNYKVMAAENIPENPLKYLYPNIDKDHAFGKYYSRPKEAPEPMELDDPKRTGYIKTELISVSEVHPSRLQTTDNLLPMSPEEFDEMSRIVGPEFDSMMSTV
Procedure, shortened: as §1

[2] = Cysteamine 1H NMR test for Michael acceptor reactivity; type: physicochemical; details: DMSO-d6, 1H NMR
U251MG cells [3] = test: CyQuant cell proliferation assay; type: cell-based, human
Procedure, shortened: (§2)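 CyQuant DNA-dye proliferation assay on cultured cells after 72 h exposure to test compound. Viability expressed relative to DMSO-treated control cells.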

U251MG cells [4] = test: Apoptosis by PARP or caspase cleavage; type: cell-based, human; details: 24 or 48 h
pStat3 = test: Immunoblotting of pStat3 in patient-derived xenograft cells; type: cell-based, human; details: 5 μM, 3 h
Procedure, shortened: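 Glioma patient-derived xenograft G22 cells (DMEM, 5–10% heat-inactivated FBS) given 5 μM test compound for 0–24 h. Whole-cell lysates immunoblotted for pStat3 and Stat3, with GAPDH as loading reference.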

MDA-MB-231 cells = test: CyQuant cell proliferation assay; type: cell-based, human; details: Homo sapiens, MDA-MB-231, 72 h, read-out: IC50 cell proliferation MDA-MB-231
Procedure, shortened: as §2

[5] = test system: suppressors of cytokine signaling (SOCS)3; test: Immunoblotting, U251MG glioma cells; type: cell-based, human; details: 5 μM
Procedure, shortened: (§3)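 U251MG cells given 5 μM test compound for 0–24 h. Whole-cell lysates of equal total protein immunoblotted for pErk1/2, Erk1/2, pS-Akt, Akt, pJAK2, JAK2, SOCS3 and PTP1B, with β-actin or GAPDH as loading reference.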

G22 cells [6] = test: 3D spheroid assay; type: cell-based, human; details: 5 μM, treated once
pErk1/2MAPK [7] = test: Immunoblotting, EGF-stimulated NIH3T3/hEGFR fibroblasts; type: cell-based, mouse; details: 5 μM pre-treatment
Procedure, shortened: (§4)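 NIH3T3/hEGFR fibroblasts pretreated with or without 5 μM test compound for 3 h, then stimulated with 1 μg/ml EGF for 12 min. Whole-cell lysates, equal total protein, immunoblotted for pStat1/Stat1, pStat5/Stat5 and pErk1/2/Erk1/2.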

pStat1 = test: as above; type: cell-based, mouse; details: 5 μM pre-treatment
Procedure, shortened: as §4

MCF-7 cells = test: CyQuant cell proliferation assay; type: cell-based; details: Homo sapiens, MCF7, 72 h, read-out: IC50 cell proliferation MCF-7
Procedure, shortened: as §2

U373MG cells = test: CyQuant cell proliferation assay; type: cell-based; details: Homo sapiens, U373 MG, 72 h, read-out: IC50 cell proliferation U373MG
Procedure, shortened: as §2

pS-Akt = test: Immunoblotting, U251MG glioma cells; type: cell-based, human; details: 5 μM
Procedure, shortened: as §3

G22 cells [8] = test: Growth of glioma patient-derived xenograft cells in vitro; type: cell-based; details: Homo sapiens, read-out: inhibitory activity against growth of G22 cells
NIH3T3 cells [9] = test: Colony survival assay; type: cell-based, mouse; details: 5 μM or less
Procedure, shortened: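 Cells seeded as single cells at 250 per well and treated once the next day with test compound (0–5 μM) for 72 h. Grown until large colonies were visible: 1 week for NIH3T3, 2 weeks for U251MG. Colonies stained with crystal violet for 4 h and counted.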

G12 cells = test: Growth of glioma patient-derived xenograft cells in vitro; type: cell-based; details: Homo sapiens, read-out: inhibitory activity against G12 cell growth
SF295 cells = test: CyQuant cell proliferation assay; type: cell-based; details: Homo sapiens, SF-295, 72 h, read-out: IC50 cell proliferation SF295
Procedure, shortened: as §2

[10] = test system: protein tyrosine phosphatase (PTP)1B; test: Immunoblotting, U251MG glioma cells; type: cell-based, human; details: 5 μM
Procedure, shortened: as §3

G10 cells = test: Growth of glioma patient-derived xenograft cells in vitro; type: cell-based; details: Homo sapiens, read-out: inhibitory activity against growth of G10 cells
pStat5 = test: Immunoblotting, EGF-stimulated NIH3T3/hEGFR fibroblasts; type: cell-based, mouse; details: 5 μM pre-treatment
Procedure, shortened: as §4

pErk1/2MAPK [11] = test: Immunoblotting, U251MG glioma cells; type: cell-based, human; details: 5 μM
Procedure, shortened: as §3

U251MG cells [12] = test: Scratch assay for migration; type: cell-based, human; details: 5 μM, 19-h treatment
Procedure, shortened: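 Sub-confluent U251MG monolayers wounded with pipette tips and treated once with test compound (0–5 μM) or DMSO vehicle. Cells allowed to migrate into the denuded area over 19 h, then imaged by microscopy at 10×.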

NIH3T3 cells [13] = test: CyQuant cell proliferation assay; type: cell-based, mouse; details: 5 μM
Procedure, shortened: as §2

Stat3:Stat3/DNA-binding activity (complexation), cell-free EMSA (Stat3:Stat3): diminished
effect on Stat1:Stat1 activity, cell-free EMSA (Stat1:Stat1): weak effects
SMILES: CC(=O)OCC1=C2/C(=C\[C@@]3(C)CC[C@](O)(O3)[C@H](C)C[C@@H]2O)OC1=O [Compound 11]
effect on Stat3 DNA-binding activity in treated tumor cells (Stat3): weak effect
effect on Stat5:Stat5 activity, cell-free EMSA (Stat5:Stat5): weak effects
effect on pStat3 in treated tumor cells (pYStat3): weak effect
chromatid structures and sister-chromatids segregation (mitosis) (U251MG cells [1]): minimal effect

SMILES: C=C1C(=O)O[C@@H]2/C=C(\C)CC/C=C(\C)CC[C@@H]12 [costunolide, reference compound]
Michael acceptor reaction with cysteamine [2]: formation of diastereomeric Michael adduct mixtures
cell growth activity, control compounds (U251MG cells [3]; panel of cell lines, Fig. S5E(i)): poorly-active or non-specific in activity
Stat3 activity in tumor cells, control compounds (pYStat3; Fig. S5E(ii)): did not inhibit

SMILES: CC(=O)O[C@H]1C(=O)[C@@]2(C)[C@H]([C@H](OC(=O)c3ccccc3)[C@]3(O)C[C@H](OC(=O)[C@H](O)[C@@H](NC(=O)c4ccccc4)c4ccccc4)C(C)=C1C3(C)C)[C@]1(OC(C)=O)CO[C@@H]1C[C@@H]2O [paclitaxel, reference compound]
apoptosis measured by PARP or caspase cleavage (U251MG cells [4]): induced apoptosis
chromatid structures and sister-chromatids segregation (mitosis) (U251MG cells [1]): caused strong defects

Michael acceptor reaction with cysteamine [2]: indicative of Michael acceptor reactions
SMILES: C=C(C)C(=O)O[C@H]1C[C@@H](C)[C@]2(OC)CC[C@](C)(/C=C3/OC(=O)C(COC(C)=O)=C31)O2 [Compound 9]
Stat3:Stat3/DNA-binding activity (complexation), cell-free EMSA (Stat3:Stat3): no effect; also recorded: only weakly inhibited
effect on pStat3 in treated tumor cells (pYStat3): little impact

pIC50 (MDA-MB-231 cells): 5.04 to 5.28
Michael acceptor reaction with cysteamine [2]: Michael acceptor reactions have occurred
pIC50 (MCF-7 cells): 5.02 to 5.32
Stat3:Stat3/DNA-binding activity (complexation), cell-free EMSA (Stat3:Stat3): diminished
effect on Stat1:Stat1 activity, cell-free EMSA (Stat1:Stat1): weak effects
SMILES: C/C=C(\C)C(=O)O[C@H]1C[C@@H](C)[C@]2(OC)CC[C@](C)(/C=C3/OC(=O)C(COC(C)=O)=C31)O2 [Compound 10]
effect on Phospho-Stat3 in G22 cells (pStat3): moderate inhibition
effect on Stat3 DNA-binding activity in treated tumor cells (Stat3): strongly inhibited
effect on SOCS3 levels [5]: no effects
3D spheroid growth (G22 cells [6]): modest
effect on EGF-stimulated pErk1/2MAPK levels (pErk1/2MAPK [7]): no effect
effect on EGF-stimulated pStat1 levels (pStat1): no effect
effect on Stat5:Stat5 activity, cell-free EMSA (Stat5:Stat5): weak effects
pIC50 (U373MG cells): 5.09 to 5.18
effect on pS-Akt levels (pS-Akt): no effects
effect on pStat3 in treated tumor cells (pYStat3): strongly inhibited
inhibition at 5 µM (G22 cells [8]): 45 to 60%
effects on NIH3T3 colony numbers (NIH3T3 cells [9]): moderate or none
inhibition at 5 µM (G12 cells): 25 to 35%
pIC50 (SF295 cells): 4.74 to 5.13
effect on PTP1B levels [10]: no effects
inhibition at 5 µM (G10 cells): 45 to 60%
effect on EGF-stimulated pStat5 levels (pStat5): no effect
effect on pErk1/2MAPK levels (pErk1/2MAPK [11]): no effects
migration into the denuded area (U251MG cells [12]): slowed migration

pIC50 (MDA-MB-231 cells): 5.04 to 5.28
pIC50 (MCF-7 cells): 5.02 to 5.32
Stat3:Stat3/DNA-binding activity (complexation), cell-free EMSA (Stat3:Stat3): diminished
effect on Stat1:Stat1 activity, cell-free EMSA (Stat1:Stat1): weak effects
SMILES: C/C=C(/C)C(=O)O[C@H]1C[C@@H](C)[C@]2(O)CC[C@](C)(/C=C3/OC(=O)C(COC(C)=O)=C31)O2 [Compound 20]
effect on Stat3 DNA-binding activity in treated tumor cells (Stat3): strongly inhibited
effect on SOCS3 levels [5]: no effects
effect on EGF-stimulated pErk1/2MAPK levels (pErk1/2MAPK [7]): no effect
effect on EGF-stimulated pStat1 levels (pStat1): no effect
effect on Stat5:Stat5 activity, cell-free EMSA (Stat5:Stat5): weak effects
pIC50 (U373MG cells): 5.09 to 5.18
effect on pS-Akt levels (pS-Akt): no effects
effect on pStat3 in treated tumor cells (pYStat3): strongly inhibited
pIC50 (SF295 cells): 4.74 to 5.13
effect on PTP1B levels [10]: no effects
effect on EGF-stimulated pStat5 levels (pStat5): no effect
effect on pErk1/2MAPK levels (pErk1/2MAPK [11]): no effects

pIC50 (Stat3; Homo sapiens, U-251, read-out: IC50 Stat3 DNA-binding activity in treated cells): 5.60 to 6.30
Stat3:Stat3/DNA-binding activity (complexation), cell-free EMSA (Stat3:Stat3): diminished
SMILES: C/C=C(\C)C(=O)OCC1=C2/C(=C\[C@@]3(C)CC[C@](O)(O3)[C@H](C)C[C@@H]2OC(=O)/C(C)=C/C)OC1=O [Compound 38]
effect on NIH3T3 growth (NIH3T3 cells [13]): inhibited NIH3T3 growth
effect on Stat3 DNA-binding activity in treated tumor cells (Stat3): suppressed
activity against U251MG cell growth (U251MG cells [3]; 5 μM): retained or improved the inhibitory potency
effect on pStat3 in treated tumor cells (pYStat3): suppressed

SMILES: CN[C@@H]1C[C@H]2O[C@@](C)([C@@H]1OC)n1c3ccccc3c3c4c(c5c6ccccc6n2c5c31)C(=O)NC4 [staurosporine]
apoptosis measured by PARP or caspase cleavage (U251MG cells [4]): induced apoptosis
